Tests used:
Format in all cases: functional, Artery
Rattus norvegicus [1] = experiment: The compound was tested for the maximum fall in systolic blood pressure 1-6 hr of 1.0 mg/kg oral dose administration in rats
In short: (§1)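 Conscious spontaneously hypertensive rats of Japanese (Okamoto) strain, 14-24 weeks old, hypertensive if systolic pressure >180 mmHg; groups of six per dose level unless indicated. Oral gavage via esophageal needle as solution or suspension in 1% w/v methylcellulose. Tail-cuff systolic pressure (each value mean of ≥6 recordings) taken predose and at intervals up to 6 h postdose.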

Rattus norvegicus [2] = experiment: The compound was tested for the maximum fall in systolic blood pressure 1-6 hr of 3.0 mg/kg oral dose administration in rats; in short: as §1
Rattus norvegicus [3] = experiment: The compound was tested for the maximum fall in systolic blood pressure 1-6 hr of 10.0 mg/kg oral dose administration in rats; in short: as §1
Rattus norvegicus [4] = experiment: The compound was tested for the maximum fall in systolic blood pressure 1-6 hr of 10 mg/kg oral dose administration in rats; in short: as §1
Rattus norvegicus [5] = experiment: The compound was tested for the maximum fall in systolic blood pressure 1-6 hr of 0.1 mg/kg oral dose administration in rats; in short: as §1
Rattus norvegicus [6] = experiment: The compound was tested for the maximum fall in systolic blood pressure 1-6 hr of 0.3 mg/kg oral dose administration in rats; in short: as §1
Rattus norvegicus [7] = experiment: The compound was tested for the maximum fall in systolic blood pressure 1-6 hr of 3 mg/kg oral dose administration in rats; in short: as §1

Row | Compound | Max fall in blood pressure (Rattus norvegicus [1]) [%] | Max fall in blood pressure (Rattus norvegicus [2]) [%] | Max fall in blood pressure (Rattus norvegicus [3]) [%] | other results
1 | CC1(C)C=C(N2CCCC2=O)c2cc(C#N)ccc2N1 | 10 | 29 | 49 | 
2 | CC1(C)Oc2ccc(Cl)cc2C(N2CCCC2=O)C1O (centres undefined) |  |  |  | Max fall in blood pressure (Rattus norvegicus [4]): 37%
3 | CNC(=O)NC1c2cc(C#N)ccc2CC(C)(C)C1O (centres undefined) |  | 23 | 52 | 
4 | CC1(C)C=C(N2CCCC2=O)c2cc(Cl)ccc2N1 |  |  |  | Max fall in blood pressure (Rattus norvegicus [4]): 13%
5 | CC1(C)Cc2ccc(C#N)cc2C(N2CCCC2=O)C1O (centres undefined) |  | 29 | 32 | 
6 | CC(=O)NC1c2cc(C#N)ccc2OC(C)(C)C1O (centres undefined) | 67 | 47 |  | Max fall in blood pressure (Rattus norvegicus [5]): 18%
7 | CC(=O)NC1c2cc(C#N)ccc2CC(C)(C)C1O (centres undefined) | 22 | 34 |  | 
8 | CNC(=O)CC1c2cc(C#N)ccc2OC(C)(C)C1O (centres undefined) |  | 9 |  | 
9 | CC(=O)CC1c2cc(C#N)ccc2OC(C)(C)C1O (centres undefined) | 5 |  | 30 | 
10 | CC1(C)C=C(N2CCCC2=O)c2cc(Br)ccc2N1 |  |  |  | Max fall in blood pressure (Rattus norvegicus [4]): 4%
11 | CN(C)C(=O)CC1c2cc(C#N)ccc2OC(C)(C)C1O (centres undefined) | 28 | 51 |  | 
12 | CNC(=O)NC1c2cc(C#N)ccc2OC(C)(C)[C@H]1O (some centres undefined) | 61 |  |  | Max fall in blood pressure (Rattus norvegicus [6]): 31%
13 | CC1(C)C=C(N2CCCC2=O)c2cc(C#N)ccc2C1 | 23 | 50 |  | 
14 | CC1(C)C=C(N2CCCC2=O)c2cc(C#N)ccc2O1 |  |  |  | Max fall in blood pressure (Rattus norvegicus [5]): 12%; Max fall in blood pressure (Rattus norvegicus [6]): 47%
15 | CC1(C)Nc2ccc(C#N)cc2C(N2CCCC2=O)C1O (centres undefined) |  | 26 | 39 | Max fall in blood pressure (Rattus norvegicus [4]): 9%
16 | CN1CCC(C2c3cc(C#N)ccc3OC(C)(C)C2O)C1=O (centres undefined) |  |  | 21 | Max fall in blood pressure (Rattus norvegicus [7]): 10%
17 | CC1(C)Oc2ccc(C#N)cc2C(NC(=O)c2ccccc2)C1O (centres undefined) |  |  | 41 | Max fall in blood pressure (Rattus norvegicus [6]): 16%
18 | CC1(C)Nc2ccc(Cl)cc2C(N2CCCC2=O)C1O (centres undefined) |  |  |  | Max fall in blood pressure (Rattus norvegicus [4]): 8%
19 | CC1(C)Cc2ccc(C#N)cc2C(NC(=O)c2ccccc2)C1O (centres undefined) |  | 16 | 44 | 
20 | CC1(C)Nc2ccc(Br)cc2C(N2CCCC2=O)C1O (centres undefined) |  |  |  | Max fall in blood pressure (Rattus norvegicus [4]): 6%
21 | CC1(C)Oc2ccc(C#N)cc2C(N2CCCC2=O)C1O (centres undefined) [CROMAKALIM] | 47 |  |  | Max fall in blood pressure (Rattus norvegicus [6]): 39%

Reference: ChEMBL document CHEMBL1125794, “Synthesis and antihypertensive activity of pyran oxygen and amide nitrogen replacement analogues of the potassium channel activator cromakalim” (1991)
